In brackets after ≈: the same amount, converted by molar mass.
Tests used:
[1] = In vitro for antifungal activity against 10 yeasts; format: functional; conditions: read-out: MIC
Method in brief: (§1)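 Agar dilution on Kimmig's agar with 0.5% glycerol, using ATCC strains or clinical isolates. Drug stocks were 800 μg/mL in 50% ethanol, tested as 2-fold dilutions from 80 to 0.03 μg/mL. Inocula were 10⁵ cfu/mL. […] Geometric means took >80 as 160 and ≤0.03 as 0.03.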

Candida albicans [2] = assay: Tested in vivo for anti-candida activity in mice model 1 (dose: 0.5 mg/kg, untreated group).; format: functional
Candida albicans [3] = assay: Tested in vivo for anti-candida activity in mice model 1 (dose:0.5 mg/kg, fluconazole-treated group); format: functional
[4] = In vitro antifungal activity against 6 filamentous fungi; format: functional; conditions: read-out: MIC; method in brief: as §1
Candida albicans [5] = assay: (§2) In vivo antifungal activity against murine candidosis model after peroral administration with 2.5 mg/kg at various time intervals. (percent protection for 100% mortality with untreated group); format: functional; conditions: route oral
Method in brief: (§3)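 Groups of 10 male mice were infected iv with 0.2 mL of C. albicans at 2 to 8×10^7 cfu/mL. Drug was given orally as a suspension in 1% Tween + 0.2% carboxymethylcellulose at 1, 4 and 24 h post-infection; controls got vehicle only. Survival was scored on days 3, 5, 7 and 9. Read-out was % survival on the day all untreated controls died, or on the day all mice given fluconazole at the same dose died.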

Candida albicans [6] = assay: (§4) In vivo antifungal activity against murine candidosis model after peroral administration with 2.5 mg/kg at various time intervals. (percent protection for 100% mortality with fluconazole-treated group.); format: functional; conditions: route oral; method in brief: as §3
Mus musculus [7] = assay: In vivo antifungal activity against murine candidosis model after peroral administration with 0.25 mg/kg at various time intervals. (percent protection for 100% mortality with untreated group); format: functional; conditions: route oral; method in brief: as §3
Mus musculus [8] = assay: In vivo antifungal activity against murine candidosis model after peroral administration with 0.25 mg/kg at various time intervals. (percent protection for 100% mortality with fluconazole-treated group.); format: functional; conditions: route oral; method in brief: as §3
Candida albicans [9] = assay: The compound was tested in vitro for antifungal activity against Candida albicans.; format: functional; method in brief: as §1
[10] = Half-life in rats after iv administration; format: ADME, organism-based; conditions: rat, in vivo
Mus musculus [11] = assay: In vivo antifungal activity against murine candidosis model after peroral administration with 0.5 mg/Kg at various time intervals. (percent protection for 100% mortality with untreated group); format: functional; method in brief: as §3
Candida albicans [12] = assay: In vivo antifungal activity against murine candidosis model after peroral administration with 1 mg/kg at various time intervals. (percent protection for 100% mortality with untreated group); format: functional; conditions: route oral; method in brief: as §3
Candida albicans [13] = assay: In vivo antifungal activity against murine candidosis model after peroral administration with 1 mg/kg at various time intervals. (percent protection for 100% mortality with fluconazole-treated group.); format: functional; conditions: route oral; method in brief: as §3
Oryctolagus cuniculus [14] = assay: In vivo antifungal activity against systemic candidosis in rabbit kidney at a dose of 12.5 mg/kg, qd, po.; format: functional
Method in brief: (§5)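 Groups of 10 male New Zealand rabbits were infected iv with C. albicans (1.2×10^7 cfu/kg). Drug was given orally as a suspension in 1% Tween 80 + 0.2% carboxymethylcellulose 4 h post-infection, then qd for 6 more days; controls got vehicle. On day 7, kidney or lung was homogenized in saline and plated on Sabouraud agar (37 °C, 7 days). Read-out was log cfu/g wet tissue.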

Oryctolagus cuniculus [15] = assay: In vivo antifungal activity against systemic candidosis in rabbit lung at a dose of 12.5 mg/kg, qd, po.; format: functional; method in brief: as §5
Mus musculus [16] = assay: as §2; format: functional; conditions: route oral; method in brief: as §3
Candida albicans [17] = assay: In vivo antifungal activity against murine candidosis model after peroral administration with 0.5 mg/kg at various time intervals. (percent protection for 100% mortality with fluconazole-treated group.); format: functional; conditions: route oral; method in brief: as §3
Candida albicans [18] = assay: In vivo antifungal activity against murine candidosis model after peroral administration with 0.5 mg/kg at various time intervals. (percent protection for 100% mortality with untreated group); format: functional; conditions: route oral; method in brief: as §3
Mus musculus [19] = assay: as §4; format: functional; conditions: route oral; method in brief: as §3

C[C@@H](n1ncn(-c2ccc(OCC(F)(F)C(F)F)cc2)c1=O)[C@](O)(Cn1cncn1)c1ccc(F)cc1F
MIC [1]: 2.6 µg/mL (≈ 4.79 µM) | Protection (Candida albicans [2]): 100% | Protection (Candida albicans [3]): 100% | MIC [4]: 8.9 µg/mL (≈ 16.4 µM)

C[C@@H](n1cnc2cc(Cl)ccc2c1=O)[C@](O)(Cn1ccnc1)c1ccc(F)cc1F
MIC [1]: 2 µg/mL (≈ 4.64 µM) | Protection (Candida albicans [5]): 0% | Protection (Candida albicans [6]): 0% | MIC [4]: 28 µg/mL (≈ 65 µM)

C[C@@H](NC(=O)c1ccc(Cl)cc1N)[C@](O)(Cn1cncn1)c1ccc(F)cc1F
MIC [1]: 3.7 µg/mL (≈ 8.77 µM) | Protection (Candida albicans [5]): 20% | Protection (Candida albicans [6]): 0% | MIC [4]: 8.9 µg/mL (≈ 21.1 µM)

C[C@H](n1cnc2cc(Cl)ccc2c1=O)[C@](O)(Cn1cncn1)c1ccc(F)cc1F
Protection (Mus musculus [7]): 0% | MIC [1]: 7.4 µg/mL (≈ 17.1 µM) | Protection (Mus musculus [8]): 0% | MIC [4]: 65 µg/mL (≈ 151 µM)

C[C@@H](n1cnc2cc(F)ccc2c1=O)[C@](O)(Cn1cncn1)c1ccc(F)cc1F
MIC (Candida albicans [9]): < 0.03 µg/mL | MIC [1]: 0.9 µg/mL (≈ 2.17 µM) | half-life [10]: 1.4 h | Protection (Mus musculus [11]): 0% | MIC [4]: 2.5 µg/mL (≈ 6.02 µM) | Protection (Candida albicans [12]): 0% | Protection (Candida albicans [13]): 0%

OC(Cn1cncn1)(Cn1cncn1)c1ccc(F)cc1F [FLUCONAZOLE]
Log cfu/g (Oryctolagus cuniculus [14]): 1.29 | Log cfu/g (Oryctolagus cuniculus [15]): 1.44 | MIC [1]: 30 µg/mL (≈ 98 µM) | Protection (Candida albicans [2]): 100% | MIC [4]: > 80 µg/mL

C[C@@H](n1cnc2cc(Cl)ccc2c1=O)[C@](O)(Cn1cncn1)c1ccc(Cl)cc1Cl
MIC [1]: 0.2 µg/mL (≈ 0.43 µM) | Protection (Mus musculus [16]): 80% | Protection (Candida albicans [6]): 0% | MIC [4]: 1.6 µg/mL (≈ 3.44 µM)

CCC(CC)n1ncn(-c2ccc(N3CCN(c4ccc5ncn([C@H](C)[C@](O)(Cn6cncn6)c6ccc(F)cc6F)c(=O)c5c4)CC3)cc2)c1=O
Protection (Candida albicans [17]): 0% | MIC [1]: 3.7 µg/mL (≈ 5.21 µM) | Protection (Candida albicans [18]): 0% | MIC [4]: 28 µg/mL (≈ 39.4 µM)

C[C@H](n1cnc2cc(Cl)ccc2c1=O)[C@@](O)(Cn1cncn1)c1ccc(F)cc1F
MIC [1]: 40 µg/mL (≈ 92.6 µM) | Protection (Mus musculus [16]): 0% | Protection (Mus musculus [19]): 0% | MIC [4]: > 80 µg/mL

COc1cccc2c(=O)n([C@H](C)[C@](O)(Cn3cncn3)c3ccc(F)cc3F)cnc12
MIC [1]: 10 µg/mL (≈ 23.4 µM) | Protection (Candida albicans [5]): 0% | Protection (Candida albicans [6]): 0% | MIC [4]: > 80 µg/mL

C[C@@H](n1cnc2cc(OCCF)ccc2c1=O)[C@](O)(Cn1cncn1)c1ccc(F)cc1F
Protection (Candida albicans [17]): 0% | MIC [1]: 1.4 µg/mL (≈ 3.05 µM) | Protection (Candida albicans [18]): 0% | MIC [4]: 28 µg/mL (≈ 60.9 µM)

C[C@@H](n1cnc2cc(C(F)(F)F)ccc2c1=O)[C@](O)(Cn1cncn1)c1ccc(F)cc1F
Protection (Candida albicans [17]): 60% | MIC [1]: 0.7 µg/mL (≈ 1.5 µM) | Protection (Candida albicans [18]): 100% | MIC [4]: 2.2 µg/mL (≈ 4.73 µM)

C[C@@H](n1cnc2cc(Oc3ccc(Cl)cc3)ccc2c1=O)[C@](O)(Cn1cncn1)c1ccc(F)cc1F
Protection (Candida albicans [17]): 80% | MIC [1]: 0.7 µg/mL (≈ 1.34 µM) | Protection (Candida albicans [18]): 100% | MIC [4]: 7.1 µg/mL (≈ 13.6 µM)

C[C@@H](n1cnc2cc(Sc3ccccc3)ccc2c1=O)[C@](O)(Cn1cncn1)c1ccc(F)cc1F
Protection (Candida albicans [17]): 0% | MIC [1]: 0.7 µg/mL (≈ 1.38 µM) | Protection (Candida albicans [18]): 0% | MIC [4]: 2 µg/mL (≈ 3.96 µM)

C[C@@H](n1cnc2ncccc2c1=O)[C@](O)(Cn1cncn1)c1ccc(F)cc1F
MIC [1]: 43 µg/mL (≈ 108 µM) | Protection (Mus musculus [16]): 0% | Protection (Mus musculus [19]): 0% | MIC [4]: > 80 µg/mL

C[C@@H](n1cnc2cc(N3CCOCC3)ccc2c1=O)[C@](O)(Cn1cncn1)c1ccc(F)cc1F
Protection (Candida albicans [17]): 0% | MIC [1]: 1.9 µg/mL (≈ 3.94 µM) | Protection (Candida albicans [18]): 20% | MIC [4]: 35 µg/mL (≈ 72.5 µM)

— ChEMBL document CHEMBL1131232, “New azole antifungals. 3. Synthesis and antifungal activity of 3-substituted-4(3H)-quinazolinones” (J Med Chem, 1998)
